The text below walks through data of ChEMBL document CHEMBL3875199, “Photodynamic effect of meso-(aryl)porphyrins and meso-(1-methyl-4-pyridinium)porphyrins on HaCaT keratinocytes” (Bioorg Med Chem Lett, 2017).

A short description of data set [1]: Phototoxicity against human HaCaT cells assessed as cell viability at 1 uM after irradiation with light at 180 J/cm'2 for 30 mins by MTT assay. The class given is functional. The following applies: light or radiation study, 0.5 h, read-out: Activity. The gist of the method: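 HaCaT screen at 1 µM porphyrin. Light 100 mW/cm² for 30 min (fluence 180 J/cm²). Viability by MTT, given as percent.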
Background: Formazan colour is commonly taken as a measure of viable cells.

Data set [2] is described as follows: Induction of singlet oxygen production assessed as amount of DPiBF remaining after irradiation with light at 9 mW/cm'2 for 30 mins by DPiBF photooxidation based spectrophotometric analysis (reference value: 80%). Type of data set: physicochemical. The following applies: 0.5 h. The gist of the method:
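Singlet oxygen measured by DPiBF photooxidation in DMF. Light at 9 mW/cm² for 30 min. DPiBF absorbance at 415 nm reported as percent of the starting value.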

The nature of data set [3]: Photostability of compound in aqueous media assessed as amount of soret band remaining after irradiation with white light at 100 mW/cm'2 for 30 mins by UV-spectrophotometric analysis. Type of data set: physicochemical. The following applies: read-out: Stability. The gist of the method:
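Porphyrin in aqueous medium under white light, 100 mW/cm², sampled at intervals up to 30 min. Soret band absorbance tracked and given as percent remaining of the original.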

A short description of data set [4]: Phototoxicity against human HaCaT cells assessed as reduction in cell viability after irradiation with white light at 120 J/cm'2 for 20 mins by MTT assay. The class given is functional, cell-based. The following applies: light or radiation study. The gist of the method: (§1)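 HaCaT PDT at 0.01, 0.03, 0.1, 0.3 and 1 µM porphyrin (untreated control as 0). Light 100 mW/cm² for 20 min (fluence 120 J/cm²). Viability by MTT. IC50 estimated from the roughly linear concentration–viability relationship.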

Data set [5] in a line: Dark toxicity against human HaCaT cells assessed as reduction in cell viability at >0.1 uM after 24 hrs by MTT assay. The class given is cell-based. The gist of the method: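 HaCaT keratinocytes held with porphyrin in the dark for 24 h, no light exposure, over 0.01–1 µM (untreated control as 0). Viability read by MTT.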
Data set [6] can be described thus: Phototoxicity against human HaCaT cells assessed as cell viability at 0.01 uM after irradiation with white light at 120 J/cm'2 for 20 mins by MTT assay. Type of data set: functional. As to conditions: light or radiation study, read-out: Activity. The gist of the method:
as §1

In the case of `C1=Cc2nc1c(-c1ccccc1)c1ccc([nH]1)c(-c1ccccc1)c1nc(c(-c3ccccc3)c3ccc([nH]3)c2-c2ccccc2)C=C1`, the viability at 1 µM in data set [1] came to 100%.
With `O=[N+]([O-])c1ccc(-c2c3nc(c(-c4ccccc4)c4ccc([nH]4)c(-c4ccc([N+](=O)[O-])cc4)c4nc(c(-c5ccccc5)c5ccc2[nH]5)C=C4)C=C3)cc1`, the Activity in data set [2] is given as 28%. The viability at 1 µM in data set [1] worked out at 95.2%. Further, in data set [3], the remaining at 0.5 h worked out at 97%.
For `C[n+]1ccc(-c2c3nc(c(-c4cc[n+](C)cc4)c4ccc([nH]4)c(-c4cc[n+](C)cc4)c4nc(c(-c5ccccc5)c5ccc2[nH]5)C=C4)C=C3)cc1.[I-].[I-].[I-]`, the Activity in data set [2] is 12%. For the same molecule, the viability at 1 µM in data set [1] is 23.9%. For the same molecule, the IC50 in data set [4] was determined as 67 nM. Further, the remaining at 0.5 h in data set [3] was found to be 97%.
For `C1=Cc2nc1c(-c1ccc3ccccc3c1)c1ccc([nH]1)c(-c1ccc3ccccc3c1)c1nc(c(-c3ccc4ccccc4c3)c3ccc([nH]3)c2-c2ccc3ccccc3c2)C=C1`, in data set [2], the Activity is given as 25%. In addition, in data set [1], the viability at 1 µM worked out at 100%.
As for `Clc1ccc(-c2c3nc(c(-c4ccc(Cl)cc4)c4ccc([nH]4)c(-c4ccc(Cl)cc4)c4nc(c(-c5ccc(Cl)cc5)c5ccc2[nH]5)C=C4)C=C3)cc1`, the viability at 1 µM in data set [1] amounted to 100%.
As for `C[n+]1ccc(-c2c3nc(c(-c4ccccc4)c4nc(c(-c5cc[n+](C)cc5)c5ccc([nH]5)c(-c5ccccc5)c5ccc2[nH]5)C=C4)C=C3)cc1.[I-].[I-]`, the Activity in data set [2] is listed as 18%. Also, the viability at 1 µM in data set [1] was determined as 19.5%. For the same molecule, the IC50 in data set [4] was 136 nM. For the same molecule, the remaining at 0.5 h in data set [3] is 91%.
Turning to `C[n+]1ccc(-c2c3nc(c(-c4ccccc4)c4ccc([nH]4)c(-c4ccccc4)c4nc(c(-c5cc[n+](C)cc5)c5ccc2[nH]5)C=C4)C=C3)cc1.[I-].[I-]`, the Activity was 20% in data set [2] and “Toxic” in data set [5]. For the same molecule, the viability at 1 µM in data set [1] stood at 23.2%. Further, the viability at 0.01 µM in data set [6] was found to be 69%. Moreover, in data set [4], the concentration for half-maximal inhibition (IC50) is 52.3 nM. In addition, in data set [3], the remaining at 0.5 h worked out at 92%.
Turning to `O=S(=O)([O-])c1ccc(-c2c3nc(c(-c4ccc(S(=O)(=O)[O-])cc4)c4ccc([nH]4)c(-c4ccc(S(=O)(=O)[O-])cc4)c4nc(c(-c5ccc(S(=O)(=O)[O-])cc5)c5ccc2[nH]5)C=C4)C=C3)cc1.[Na+].[Na+].[Na+].[Na+]`, the Activity in data set [2] worked out at 24%. For the same molecule, in data set [1], the viability at 1 µM came to 76.1%. Besides, the remaining at 0.5 h in data set [3] was determined as 91%.
The corresponding values for `COc1ccc(-c2c3nc(c(-c4ccc(OC)cc4)c4ccc([nH]4)c(-c4ccc(OC)cc4)c4nc(c(-c5ccc(OC)cc5)c5ccc2[nH]5)C=C4)C=C3)cc1` are 28%, 100% and 97%.
The corresponding values for `CC(=O)Oc1ccc(-c2c3nc(c(-c4ccc(OC(C)=O)cc4)c4ccc([nH]4)c(-c4ccc(OC(C)=O)cc4)c4nc(c(-c5ccc(OC(C)=O)cc5)c5ccc2[nH]5)C=C4)C=C3)cc1` are 29%, 100% and 83%.
The corresponding values for `Nc1ccc(-c2c3nc(c(-c4ccccc4)c4ccc([nH]4)c(-c4ccccc4)c4nc(c(-c5ccccc5)c5ccc2[nH]5)C=C4)C=C3)cc1` are 59%, 100% and 96%.
As to `O=[N+]([O-])c1ccc(-c2c3nc(c(-c4ccccc4)c4ccc([nH]4)c(-c4ccccc4)c4nc(c(-c5ccccc5)c5ccc2[nH]5)C=C4)C=C3)cc1`, the Activity in data set [2] was determined as 33%. Further, the viability at 1 µM in data set [1] was 92.8%. The remaining at 0.5 h in data set [3] amounted to 96%.
Consider `C[n+]1ccc(Sc2c(F)c(F)c(-c3c4nc(c(-c5c(F)c(F)c(Sc6cc[n+](C)cc6)c(F)c5F)c5ccc([nH]5)c(-c5c(F)c(F)c(Sc6cc[n+](C)cc6)c(F)c5F)c5nc(c(-c6c(F)c(F)c(Sc7cc[n+](C)cc7)c(F)c6F)c6ccc3[nH]6)C=C5)C=C4)c(F)c2F)cc1.[I-].[I-].[I-].[I-]`, for which, in data set [2], the Activity worked out at 25%. The viability at 1 µM in data set [1] worked out at 20.3%. Also, the IC50 in data set [4] amounted to 240 nM. The remaining at 0.5 h in data set [3] worked out at 89%.
As for `C[n+]1ccc(-c2c3nc(c(-c4ccccc4)c4ccc([nH]4)c(-c4ccccc4)c4nc(c(-c5ccccc5)c5ccc2[nH]5)C=C4)C=C3)cc1.[I-]`, the Activity in data set [2] is recorded as 13%. Besides, the viability at 1 µM in data set [1] was determined as 29.4%. In addition, the IC50 in data set [4] was found to be 602 nM.
Take `Cc1ccc(-c2c3nc(c(-c4ccc(C)cc4)c4ccc([nH]4)c(-c4ccc(C)cc4)c4nc(c(-c5ccc(C)cc5)c5ccc2[nH]5)C=C4)C=C3)cc1`: the viability at 1 µM in data set [1] came to 100%.
Take `C[n+]1ccc(-c2c3nc(c(-c4cc[n+](C)cc4)c4ccc([nH]4)c(-c4cc[n+](C)cc4)c4nc(c(-c5cc[n+](C)cc5)c5ccc2[nH]5)C=C4)C=C3)cc1.[I-].[I-].[I-].[I-]`: the Activity in data set [2] is reported as 22%. Moreover, in data set [1], the viability at 1 µM came out at 26.6%. In addition, the IC50 in data set [4] was 59 nM. For the same molecule, the remaining at 0.5 h in data set [3] is 98%.

In general, IC50 refers to the concentration at which inhibition is half-maximal.
